# RAD54 branch – inhibitors of human RAD54 branch migration; Q92698; inhibition, % at 10.4 µM; hit rate 0.14% among 360,000; RAD54 Holliday junction branch migration, FAM/BHQ fluorescence;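 active = mean normalized replicate activity at least 40 and at least half of replicates scoring 40 or more; inconclusive = only one of the two criteria met; inactive = mean below 40 and under half of replicates reaching 40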;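 note: 0% = median of neutral control wells and 100% = median of positive control wells; inhibitors cause a drop in the FAM fluorescence signal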
# NSD2 inh – inhibitors of human histone methyltransferase NSD2; O96028; AID 743445; inhibition, % at 12.5 µM; hit rate 0.54% among 310,000; NSD2 peptide methylation, AlphaScreen, 120 min; in the data active = inhibition above about 50%
# Target sequence (O96028 whole entry, looked up): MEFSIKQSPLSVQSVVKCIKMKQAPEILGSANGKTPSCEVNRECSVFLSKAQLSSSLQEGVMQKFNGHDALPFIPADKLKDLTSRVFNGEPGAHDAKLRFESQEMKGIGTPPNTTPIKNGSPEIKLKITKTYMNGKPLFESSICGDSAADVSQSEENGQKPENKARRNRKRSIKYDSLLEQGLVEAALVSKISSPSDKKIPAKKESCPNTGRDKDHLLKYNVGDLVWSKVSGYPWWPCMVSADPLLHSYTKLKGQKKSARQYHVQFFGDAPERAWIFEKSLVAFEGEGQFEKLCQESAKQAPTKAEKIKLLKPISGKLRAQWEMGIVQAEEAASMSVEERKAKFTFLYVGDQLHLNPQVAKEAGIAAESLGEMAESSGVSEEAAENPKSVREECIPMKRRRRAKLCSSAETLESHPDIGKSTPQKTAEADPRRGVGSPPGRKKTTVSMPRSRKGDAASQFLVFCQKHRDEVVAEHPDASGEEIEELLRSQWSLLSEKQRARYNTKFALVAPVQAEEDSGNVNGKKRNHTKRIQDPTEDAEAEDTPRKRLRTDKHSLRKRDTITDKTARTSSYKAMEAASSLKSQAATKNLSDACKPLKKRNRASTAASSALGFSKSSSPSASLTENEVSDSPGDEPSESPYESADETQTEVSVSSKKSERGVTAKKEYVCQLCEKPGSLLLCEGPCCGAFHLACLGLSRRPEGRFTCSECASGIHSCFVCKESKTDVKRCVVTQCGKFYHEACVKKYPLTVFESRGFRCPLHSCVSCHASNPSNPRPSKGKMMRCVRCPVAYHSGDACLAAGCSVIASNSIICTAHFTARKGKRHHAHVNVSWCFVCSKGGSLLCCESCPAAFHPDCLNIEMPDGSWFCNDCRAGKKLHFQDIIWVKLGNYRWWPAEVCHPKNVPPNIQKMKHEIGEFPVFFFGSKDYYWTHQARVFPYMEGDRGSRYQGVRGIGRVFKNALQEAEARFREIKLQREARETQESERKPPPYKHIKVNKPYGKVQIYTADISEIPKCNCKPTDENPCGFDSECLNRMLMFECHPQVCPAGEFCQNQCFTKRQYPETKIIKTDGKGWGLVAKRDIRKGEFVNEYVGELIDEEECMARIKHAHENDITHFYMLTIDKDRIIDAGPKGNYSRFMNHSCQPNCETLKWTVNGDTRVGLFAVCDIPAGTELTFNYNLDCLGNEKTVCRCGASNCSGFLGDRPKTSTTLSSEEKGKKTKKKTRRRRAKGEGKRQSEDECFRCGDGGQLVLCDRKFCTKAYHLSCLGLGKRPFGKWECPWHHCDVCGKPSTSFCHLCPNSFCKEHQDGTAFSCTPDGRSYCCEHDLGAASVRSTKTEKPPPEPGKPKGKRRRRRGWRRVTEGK
# FN deposit inh – fibronectin deposition inhibition | AH1F fibroblasts, Alexa488-fibronectin deposition fluorescence, overnight | inhibition, % at 12.6 µM | hit rate 0.086% among 350,000;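 active = mean inhibition across replicates of 30% or more, regardless of how many single replicates reach that level; inconclusive = mean under 30% yet at least half of replicates reach 30%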;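 note: positive control wells lacked labelled fibronectin entirely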
#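 Material: AH1F fibroblast monolayer depositing Alexa488-labelled fibronectin into matrix | Input: 10000 AH1F cells/well | Medium: DMEM plus 2% serum, read in PBS | Reagent: Alexa488-fibronectin, 24 nM final in well | Compound dosing: One dose per compound, pinned | Schedule: 1 h adhesion, overnight exposure | Measured by: Fluorescence at 485 nm excitation, 525 nm emission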
# AF4-AF9 inh – blocks AF4 peptide binding to human AF9. P42568. AlphaScreen, biotin-AF4 peptide binding to FLAG-AF9. inhibition, % at 10 µM. hit rate 0.47% among 350,000. AID 651704;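 active = every replicate reaching a set inhibition limit, whatever the replicate mean, cut at about 25% in these data; inconclusive = mean inhibition reaches that limit but some replicates miss it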;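 note: 0% = plate neutral control median and 100% = total signal loss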
# RAD52 anneal inh – RAD52 (human) annealing inhibition; P43351; recombinant RAD52 DNA annealing, FRET fluorescence; inhibition, % at 18.7 µM; hit rate 0.46% among 360,000;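 active = every replicate showing at least 50% inhibition; inconclusive = mean inhibition at least 50% but not in every replicate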
# Glyco luc inh – N-linked glycosylation inhibition | D54 ERlucT glycosylation luciferase reporter, 24 h; percent of 100 nM tunicamycin response | reporter increase, % at 12.5 µM | hit rate 0.23% among 360,000 | AID 588692;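 active = mean luciferase reporter signal, scaled so untreated is 0 and the glycosylation-blocking control 100, at or above a set limit in every replicate; inconclusive = mean reaches the limit but not every replicate does; inactive = mean below the limit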;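 note: luciferase carries N-glycosylation sites so blocking glycosylation raises the light; 0% = median of neutral control wells and 100% = median of 100 nM tunicamycin wells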
# Alpha interfer – interferes with the AlphaScreen assay signal | shares compounds with AF4-AF9 inh | AlphaScreen interference counter-screen, signal luminescence | AC50, µM (doses to about 12 µM), for the others: top-dose activity change, negative = inhibition | hit rate 45% among 530 | AID 720494; cut-off not given, nearly all actives have AC50 up to about 14 µM
# Starred values were filed as active, the others as inactive; u = inconclusive; x = not tested or not shown; ! = a repeat was not active. In the library only some 1.2% were active in any assay of this set; here they are far more common.
SMILES,RAD54 branch,NSD2 inh,FN deposit inh,AF4-AF9 inh,RAD52 anneal inh,Glyco luc inh,Alpha interfer
CO[C@@H]1CN(C)C(=O)c2cc(NC(C)=O)ccc2OC[C@H](C)N(Cc2cccnc2)C[C@H]1C,-8,x,1,x,x,x,x
CCOc1ccc(Nc2ccc([N+](=O)[O-])c3nonc23)cc1,-9,38,7,29*,-4,-2,-21%
C[C@H]1CCCCO[C@@H](CN(C)C(=O)C2CCCCC2)[C@@H](C)CN([C@@H](C)CO)C(=O)c2cc(NC(=O)C3CCCCC3)ccc2O1,5,x,x,0,7,x,x
CCc1nc2ccc(C(=O)NC3CCN(Cc4ccccc4)CC3)cn2c1N(C)Cc1ccc(N(C)C)cc1,9,-2,-12,52*,-8,-6,8.5µM*
COc1ccccc1C#Cc1ccc2c(c1)[C@H]1[C@H](CCN1C(=O)c1ccncc1)[C@@H](CO)N2,x,x,-9,51*,87*,x,8µM*
CCN1Cc2cc(C(=O)NCCN3CCCC3)nc(-c3cccc(C4=CCCC4)c3)c2[C@H]1CCO,x,x,3,x,x,x,x
CCCNC(=O)N1CC2(CCN(CC3CCCC3)CC2)c2c(n(C)c3cc(OC)ccc23)[C@@H]1CO,x,x,4,3,17,x,x
O=C(NC1CCCC1)C(c1cccnc1)N(C(=O)c1csnn1)C1CC1 (centres undefined),-10,-1,2,x,x,1,x
COc1ccc(C(CCNCc2ccc(N(C)C)cc2)c2ccccc2OC)cc1 (centres undefined),2,42,-4,51*,-28,-6,4.7µM*
C[C@@H]1CCCCO[C@H](CN(C)Cc2ccc(Cl)c(Cl)c2)[C@@H](C)CN([C@H](C)CO)C(=O)c2cc(N(C)C)ccc2O1,4,x,-2,50*!,-2,-1,-38%
CCNC(=O)C[C@H]1CC[C@H](NS(=O)(=O)c2ccc(F)cc2)[C@@H](CO)O1,6,x,6,-3,7,x,x
CCCN1CCN(CCCNC(=O)c2cc3c(=O)oc4ccc(C)cc4c3s2)CC1,16,-2,-3,-6,-9,-1,x
CN1CCN(C(c2ccc(C(F)(F)F)cc2)c2cc(Cl)c3cccnc3c2O)CC1 (centres undefined),x,0,12,81*,0,x,2.1µM*
CCCCCc1cc(=O)oc2c(C(CCN3CCCC3)c3ccc(N(C)C)cc3)c(OC)cc(OC)c12 (centres undefined),-9,x,5,57*,49,-9,7µM*
CN(C)CCCNC(=O)[C@@H]1[C@@H](CO)[C@@H]2Cn3c(ccc(-c4cccc(C(=O)N(C)C)c4)c3=O)[C@H]1N2,19,x,x,0,9,x,x
CCN(CC)c1ccc(CNc2ccc3c(c2)ncn3C(C)(C)C)cc1,4,x,x,41*,-51,-1,9µM*
Cc1ccc2c(c1)c1c3n2CCCN(Cc2ccccc2)C3CCC1 (centres undefined),1,3,-6,32*,-6,-1,-11%
CC(C)N1CCN(c2ccc(OCC3COC(Cn4cncn4)(c4ccc(Cl)cc4Cl)O3)cc2)CC1 (centres undefined),x,14,0,20,22,-4,-31%
C[C@H](CO)N1C[C@H](C)[C@H](CN(C)C(=O)NC2CCCCC2)Oc2c(NC(=O)c3cnccn3)cccc2C1=O,4,x,8,-2,1,x,x
Cc1cc(N=Nc2ccc(Cl)cc2)cc(CN2CCOCC2)c1O,4,37,-6,30*,-7,-3,-34%
O=C(COc1cc(F)ccc1[N+](=O)[O-])Nc1ccc(N2CCCCC2)cc1,-3,9,-3,u,5,1,-35%
Cc1ccc2nc(-c3ccccn3)c(NC3CCCC3)n2c1,6,x,-1,32*,3,-4,-21%
O=C(N/N=C/c1c(O)ccc2ccccc12)c1ccc[n+](CCO)c1,x,8,-1,82*,40,0,0.61µM*
C[C@H](NC(=O)C[C@H]1CC[C@H]2[C@@H](COC[C@H](O)CN2C(=O)Nc2ccccc2)O1)c1ccccc1,2,x,-7,-2,13,x,x
CCCn1c(=N)c(C(=O)NC2CCCC2)cc2c(=O)n3cccc(C)c3nc21,9,0,x,x,x,6,x
SMILES,RAD54 branch,NSD2 inh,FN deposit inh,AF4-AF9 inh,RAD52 anneal inh,Glyco luc inh,Alpha interfer
C[C@@H]1CN([C@H](C)CO)C(=O)c2cc(C#CC(C)(C)O)cnc2O[C@H]1CN(C)Cc1ccccn1,-2,x,x,-6,-15,x,x
C[C@@H]1CN([C@H](C)CO)C(=O)Cc2cc(NS(=O)(=O)c3cn(C)cn3)ccc2O[C@H]1CN(C)S(=O)(=O)c1cccs1,-5,x,-2,-1,-1,x,x
CC(C)NC(=O)N(C)C[C@@H]1Oc2cc(-c3ccncc3)ccc2S(=O)(=O)N([C@@H](C)CO)C[C@H]1C,0,x,-6,-3,19,x,x
CCN(CC)CCOc1ccc(/C(=C(/Cl)c2ccccc2)c2ccccc2)cc1,8,x,14,31*!,41,-3,-22%
CCN(CC)CCNc1cccc2sc3ccccc3c(=O)c12,90*,22,3,29*,35,u,2.2µM*
CC[C@H](C)[C@@H]1NC(=O)c2cc([N+](=O)[O-])cc(F)c2NCCCC[C@@H](C(N)=O)NC(=O)[C@H](CCCCN)NC1=O,15,x,3,u,65*,2,-18%
CCC[C@@H](CN1CCC[C@H]1CN1C(N)=NC[C@@H]1Cc1ccccc1)N1C[C@@H]([C@H](C)CC)N(CCc2ccc(Cl)c(Cl)c2)C1=N,7,x,x,x,x,1,x
CCN1CCN(CCCNC(=O)C2CCN(c3nnc(-n4cccc4)s3)CC2)CC1,-3,1,-8,5,45,-1,x
CN(C[C@H]1N[C@@H](CO)[C@H]1c1ccc(C2=CCCCC2)cc1)S(C)(=O)=O,2,x,-6,x,x,x,x
Cc1cccc(N=NC(=S)NNc2cccc(C)c2)c1,x,x,2,36*,7,-4,1µM*
CCOc1ccc(NC(=S)N(CCN2CCOCC2)Cc2ccc3c(c2)CCCN3CC)cc1,2,21,-4,39*,7,-4,-28%
COc1ccccc1N(O)C1CC(=O)N(c2ccc(Br)cc2)C1=O (centres undefined),-7,x,-9,x,x,1,x
C[C@H]1CN([C@@H](C)CO)C(=O)Cc2cc(NC(=O)Nc3ccc(F)cc3)ccc2O[C@@H]1CN(C)S(=O)(=O)c1ccccc1,3,x,-2,0,-16,x,x
C[C@@H]1CN([C@H](C)CO)C(=O)c2cc(C#CC3(O)CCCC3)cnc2O[C@H]1CN(C)C(=O)Cc1cccnc1,2,x,-14,-3,-8,x,x
CC(C)n1ncc2c(C(=O)Nc3ccc(S(N)(=O)=O)cc3)cc(C3CC3)nc21,2,4,12,u,-13,-3,-14%
CCc1c(C)c2cc(Cl)c(O)c(CN(C)C)c2oc1=O,x,0,x,-38,-7,0,x
CC(C)C[C@@H](C(=O)NC1CCN(Cc2ccccc2)CC1)N1C(=O)N2CCc3c([nH]c4ccccc34)[C@@]2(C)C1=O,-1,x,x,37*,-8,-10,-2%
CN(C)c1cccc2c(C=C(C#N)C#N)ccc(N(C)C)c12,12,25,-1,51*,-12,10,-23%
